In ChEMBL document CHEMBL1817589, “Synthesis and antibacterial activity of C2-symmetric binaphthyl scaffolded amino acid derivatives” (2011):
In brackets after ≈: the same amount, converted by molar mass.

Assays:
Enterococcus faecium [1] = experiment: Antibacterial activity against vancomycin-resistant Enterococcus faecium isolate 820; format: functional
Method in brief: (§1)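 Wild-type and clinical E. faecium isolates were grown in Enterococcosal broth. Overnight stationary-phase cultures were diluted 1:1000 into fresh medium and incubated with two-fold compound dilutions (seven concentrations) overnight at 37 °C in 96-well plates. The MIC was recorded as the […], and values were rounded.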

Enterococcus faecium [2] = experiment: Antibacterial activity against vancomycin-resistant Enterococcus faecium isolate 449; format: functional; method in brief: as §1
Enterococcus faecium [3] = experiment: Antibacterial activity against vancomycin-resistant Enterococcus faecium isolate 243; format: functional; method in brief: as §1
Staphylococcus aureus [4] = experiment: Antibacterial activity against vancomycin-sensitive Staphylococcus aureus ATCC 6538P; format: functional
Enterococcus faecium [5] = experiment: Antibacterial activity against vancomycin-sensitive Enterococcus faecium isolate 987
Staphylococcus aureus [6] = experiment: Antibacterial activity against Staphylococcus aureus; format: functional
[7] = Enterococcus faecium, isolate 243, read-out: MIC
[8] = Staphylococcus aureus, ATCC 6538P, read-out: MIC

Row | MIC (Staphylococcus aureus [6]) [µM] | Structure (SMILES) | MIC (Enterococcus faecium [1]) [µM] | MIC (Enterococcus faecium [2]) [µM] | MIC (Enterococcus faecium [3]; [7]) [µM] | MIC (Staphylococcus aureus [4]; [8]) [µM] | MIC (Enterococcus faecium [5]) [µM] | MIC (Enterococcus faecium [3]) [µM] | MIC (Staphylococcus aureus [4]) [µM]
1 | – | N=C(N)NCCC[C@@H](NC(=O)CCCOc1ccc2ccccc2c1-c1c(OCCCC(=O)N[C@H](CCCNC(=N)N)C(=O)OCc2ccccc2)ccc2ccccc12)C(=O)OCc1ccccc1 (stereo in doubt; 21) | 31 (≈ 29.5 µg/mL) | 31 (≈ 29.5 µg/mL) | 61 (≈ 58 µg/mL) | 2 (≈ 1.9 µg/mL) | 31 (≈ 29.5 µg/mL) | – | –
2 | – | Cl.Cl.N=C(N)NCCC[C@@H](NC(=O)CCCOc1ccc2ccccc2c1-c1c(OCCCC(=O)N[C@H](CCCNC(=N)N)C(=O)OCc2ccccc2)ccc2ccccc12)C(=O)OCc1ccccc1 (stereo in doubt; 22) | – | – | – | – | – | 31 | 4
3 | 2 (≈ 1.71 µg/mL) | C=CCOc1ccc2ccccc2c1-c1c(OCC(=O)N[C@H](CCCCN)C(=O)N[C@H](CCCNC(=N)N)C(=O)N[C@@H](CC=C)C(=O)OCc2ccccc2)ccc2ccccc12 | – | – | – | – | – | – | –
4 | 2 (≈ 1.5 µg/mL) | C=CCc1cc2ccccc2c(-c2c(OC)c(CC(NC(C)=O)C(=O)N[C@H](CCCNC(=N)N)C(=O)N[C@@H](CC=C)C(=O)OC)cc3ccccc23)c1OC (some centres undefined) | – | – | – | – | – | – | –
5 | – | N=C(N)NCCC[C@@H](NC(=O)CCCOc1ccc2ccccc2c1-c1c(OCCCC(=O)N[C@H](CCCNC(=N)N)C(=O)OCc2ccccn2)ccc2ccccc12)C(=O)OCc1ccccn1 | > 122 | > 122 | > 122 | 15 (≈ 14.3 µg/mL) | > 122 | – | –
6 | – | CN[C@H](CC(C)C)C(=O)N[C@H]1C(=O)N[C@@H](CC(N)=O)C(=O)N[C@H]2C(=O)N[C@H]3C(=O)N[C@H](C(=O)N[C@H](C(=O)O)c4cc(O)cc(O)c4-c4cc3ccc4O)[C@H](O)c3ccc(c(Cl)c3)Oc3cc2cc(c3O[C@@H]2O[C@H](CO)[C@@H](O)[C@H](O)[C@H]2O[C@H]2C[C@](C)(N)[C@H](O)[C@H](C)O2)Oc2ccc(cc2Cl)[C@H]1O [VANCOMYCIN] | > 86 | 43 (≈ 62.3 µg/mL) | 1 (≈ 1.45 µg/mL) | 1 (≈ 1.45 µg/mL) | < 1 | – | –
7 | – | NCCCC[C@@H](NC(=O)CCCOc1ccc2ccccc2c1-c1c(OCCCC(=O)N[C@H](CCCCN)C(=O)OCc2cccc3ccccc23)ccc2ccccc12)C(=O)OCc1cccc2ccccc12 | 59 (≈ 58.7 µg/mL) | 117 (≈ 116 µg/mL) | > 117 | 7 (≈ 6.97 µg/mL) | 117 (≈ 116 µg/mL) | – | –
8 | – | NCCCC[C@@H](NC(=O)CCCOc1ccc2ccccc2c1-c1c(OCCCC(=O)N[C@H](CCCCN)C(=O)OCc2ccccc2)ccc2ccccc12)C(=O)OCc1ccccc1 | 65 (≈ 58.2 µg/mL) | 65 (≈ 58.2 µg/mL) | 129 (≈ 115 µg/mL) | 4 (≈ 3.58 µg/mL) | 129 (≈ 115 µg/mL) | – | –
9 | – | N=C(N)NCCCC[C@@H](NC(=O)CCCOc1ccc2ccccc2c1-c1c(OCCCC(=O)N[C@H](CCCCNC(=N)N)C(=O)OCc2cccc3ccccc23)ccc2ccccc12)C(=O)OCc1cccc2ccccc12 | 54 (≈ 58.3 µg/mL) | 109 (≈ 118 µg/mL) | > 109 | 7 (≈ 7.56 µg/mL) | > 108 | – | –
10 | – | NCCCC[C@@H](NC(=O)CCCOc1ccc2ccccc2c1-c1c(OCCCC(=O)N[C@H](CCCCN)C(=O)OCc2ccccn2)ccc2ccccc12)C(=O)OCc1ccccn1 | > 129 | > 129 | > 129 | 129 (≈ 116 µg/mL) | > 129 | – | –
11 | – | COC(=O)[C@@H](CCCCN)NC(=O)CCCOc1ccc2ccccc2c1-c1c(OCCCC(=O)N[C@H](CCCCN)C(=O)OC)ccc2ccccc12 | – | – | – | > 153 | – | – | –
12 | 5 (≈ 3.29 µg/mL) | C=CCOc1ccc2ccccc2c1-c1c(OCCCC(=O)N[C@H](CCCNC(=N)N)C(=O)OCc2ccccc2)ccc2ccccc12 | – | – | – | – | – | – | –
13 | – | COC(=O)[C@@H](CCCNC(=N)N)NC(=O)CCCOc1ccc2ccccc2c1-c1c(OCCCC(=O)N[C@H](CCCNC(=N)N)C(=O)OC)ccc2ccccc12 | > 143 | > 143 | – | 18 (≈ 14.4 µg/mL) | – | – | –
14 | – | N=C(N)NCCCC[C@@H](NC(=O)CCCOc1ccc2ccccc2c1-c1c(OCCCC(=O)N[C@H](CCCCNC(=N)N)C(=O)OCc2ccccc2)ccc2ccccc12)C(=O)OCc1ccccc1 | 59 (≈ 57.8 µg/mL) | 59 (≈ 57.8 µg/mL) | 59 (≈ 57.8 µg/mL) | 4 (≈ 3.92 µg/mL) | 119 (≈ 117 µg/mL) | – | –
15 | – | N=C(N)NCCC[C@@H](NC(=O)CCCOc1ccc2ccccc2c1-c1c(OCCCC(=O)N[C@H](CCCNC(=N)N)C(=O)NCc2ccccc2)ccc2ccccc12)C(=O)NCc1ccccc1 | 122 (≈ 116 µg/mL) | 61 (≈ 57.9 µg/mL) | 61 (≈ 57.9 µg/mL) | 2 (≈ 1.9 µg/mL) | 122 (≈ 116 µg/mL) | – | –
